Inhibition in vivo, Activity and ED50 data for 27 compounds are collected here from ChEMBL document CHEMBL1129459, “Studies on disease-modifying antirheumatic drugs: synthesis of novel quinoline and quinazoline derivatives and their anti-inflammatory effect” (1996).

One may read the inhibition in vivo as the share of the control response that was lost under treatment. Usually ED50 stands for the dose at which the effect has come halfway, by size or by number of responders.

Common to all, as to type: functional
The subject of assay [1] is Rattus norvegicus. Put plainly: Inhibition of adjuvant induced swelling of rat right hind paw by 50 mg/kg p.o. administration. Conditions: route oral.
The species named for assay [2] is Rattus norvegicus. Put plainly: Bone resorption inhibitory effect was evaluated as calcium released from bone into medium at 10 uM compound concentration, expressed as percent of control. More on the design: scale not given: the % may be the effect or the level left. The gist of the method:
(§1)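 Rat fetal long-bone (Raisz) assay. A pregnant Sprague–Dawley rat received 50 µCi 45Ca s.c. on gestation day 18. Fetal humeri (radii and ulnae) were taken the next day and cleaned of connective tissue and cartilage. Bones were preincubated 24 h at 37 °C, 5% CO2, in BGJb medium with 2 mg/mL BSA. They were then cultured 2 days with compound at 10 or 30 µM final. Read-out was 45Ca released/(released + bone-retained) ×100, mean of five bones, as % of untreated same-litter controls.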

Assay [3] concerns Rattus norvegicus. Put plainly: Inhibitory effect of 12.5 mg/Kg orally administered compound against swelling of right hand paw as a measure of anti-inflammatory activity. To be noted: po.
The species named for assay [4] is Rattus norvegicus. The experiment in a line: Effective dose to inhibit the rat's left hand paw swelling by 50%. The gist of the method:
(§2)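 Adjuvant arthritis in male Lewis rats, 7 weeks old, n = 7. Rats were sensitized intradermally in the right hind plantar site with 0.05 mL of 0.5% killed M. tuberculosis H37 RA in liquid paraffin. Compound in 0.5% methylcellulose was given p.o. once daily for 14 days, starting day 0. Left hind paw volume was measured on days 0 and 14. ED50 came from linear regression across three or four doses.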

The species named for assay [5] is Rattus norvegicus. Put plainly: Effective dose of compound to inhibit the rat's left hand paw swelling by 50%. The gist of the method: as §2
Assay [6] is filed under the species Rattus norvegicus. The experiment in a line: Bone resorption inhibitory effect was evaluated as calcium released from bone into medium at 30 uM compound concentration, expressed as percent of control. Set-up: scale not given: the % may be the effect or the level left. The gist of the method:
as §1

For assay [7], the species on record is Rattus norvegicus. Put plainly: Bone resorption inhibitory effect was evaluated as calcium released from bone into medium at 25 uM compound concentration, expressed as percent of control. Set-up: scale not given: the % may be the effect or the level left.

Take `CCOC(=O)c1c(CSc2nccn2C)nc2cc3c(cc2c1-c1ccc(OC)c(OC)c1)OCCO3`: in assay [1], the inhibition in vivo at 50 mg/kg is 56%. Also, the Activity in assay [2] is recorded as 66%. For the compound `CCOC(=O)c1c(Cn2ccnc2C)nc2cc(OC)c(OC)cc2c1-c1ccc(OC)c(OC)c1`, the inhibition in vivo at 12.5 mg/kg in assay [3] amounted to 55%. `CCOC(=O)c1c(Cn2ccnc2CC)nc2cc(OC)c(OC)cc2c1-c1ccc(OC)c(OC)c1`: the 50% effect level in assay [4] (ED50) was put at a dose of 9.1 mg/kg.

For `CCOC(=O)c1c(CSc2nccn2CC)nc2cc(OC)c(OC)cc2c1-c1ccc(OC)c(OC)c1`, the inhibition in vivo at 50 mg/kg in assay [1] worked out at 51%. Regarding `CCOC(=O)c1c(CSc2nccn2C)nc2cc(OCC)c(OCC)cc2c1-c1ccc(OC)c(OC)c1`, the inhibition in vivo at 50 mg/kg in assay [1] is 59%. On the same count and under the same terms, the figure for `COc1ccc(-c2nc(CCc3nccn3C)nc3cc(OC)c(OC)cc23)cc1OC` is 71%.

In the case of `CCOC(=O)c1c(CSc2nccn2C)nc2cc(OC)c(OC)cc2c1-c1ccc(OC)c(OC)c1`, the ED50 in assay [5] was determined as 25 mg/kg. Besides, in assay [1], the inhibition in vivo at 50 mg/kg was determined as 60%. In addition, in assay [6], the Activity is on record as 57%. Regarding `CCOC(=O)c1c(CSc2nccn2C)nc2cc(OC)c(OC)cc2c1-c1ccc2c(c1)OCO2`, the inhibition in vivo at 50 mg/kg in assay [1] stood at 63%. On the same count and under the same terms, the figure for `CCOC(=O)c1c(CSc2nccn2C)nc2ccccc2c1-c1ccc(OC)c(OC)c1` is 33%. On the same count and under the same terms, the figure for `CCOC(=O)c1c(CSc2nccn2C)nc2cc(OC)c(OC)cc2c1-c1ccc(Cl)cc1` is 41%; for `COc1ccc(-c2nc(CSc3nccn3C)nc3cc(OC)c(OC)cc23)cc1OC` it is below 50%. On to `CCOC(=O)c1c(CCc2nccn2C)nc2cc(OC)c(OC)cc2c1-c1ccc(OC)c(OC)c1`, for which the inhibition in vivo at 50 mg/kg in assay [1] was 75%. Further, the ED50 in assay [4] was found to be 14.7 mg/kg.

`COC(=O)c1c(CSc2nccn2C)nc2cc(OC)c(OC)cc2c1-c1ccc(OC)c(OC)c1`: in assay [1], the inhibition in vivo at 50 mg/kg stood at 67%. For the same compound, the Activity in assay [2] is on record as 46%. In turn, `CCOC(=O)c1c(Cn2ccnc2)nc2cc(OC)c(OC)cc2c1-c1ccc(OC)c(OC)c1` yielded an inhibition in vivo at 12.5 mg/kg in assay [3] of 70%. Besides, in assay [4], the ED50 came out at 7.7 mg/kg.

With `COc1cc2c(OC)c3c(c(-c4ccc5c(c4)OCO5)c2cc1OC)C(=O)OC3` [JUSTICIDIN A], the inhibition in vivo at 50 mg/kg in assay [1] was 10%. The Activity in assay [7] amounted to 48%. The compound `CCOC(=O)c1c(CSc2nncn2C)nc2cc(OC)c(OC)cc2c1-c1ccc(OC)c(OC)c1` yielded an ED50 in assay [5] of 11.6 mg/kg. Besides, the inhibition in vivo at 50 mg/kg in assay [1] was found to be 66%.

`CCOC(=O)c1c(C[S+]([O-])c2nccn2C)nc2cc(OC)c(OC)cc2c1-c1ccc(OC)c(OC)c1` (centres undefined) had an inhibition in vivo at 12.5 mg/kg in assay [3] of 73%. The compound also returned an ED50 in assay [4] of 6.5 mg/kg. As to `CCOC(=O)c1c(CSc2nccn2C)nc2ccc(OC)cc2c1-c1ccc(OC)cc1`, the inhibition in vivo at 50 mg/kg in assay [1] amounted to 45%. Also, the Activity in assay [2] came out at 66%. With `COc1ccc(-c2nc(Cn3cncn3)nc3cc(OC)c(OC)cc23)cc1OC`, the inhibition in vivo at 12.5 mg/kg in assay [3] is below 50%. Take `CCOC(=O)c1c(CSc2nccn2C)nc2cc(OC)c(OC)cc2c1-c1ccc(OC)cc1`: the inhibition in vivo at 50 mg/kg in assay [1] was 64%. In assay [3], `COc1ccc(-c2nc(Cn3ccnc3C)nc3cc(OC)c(OC)cc23)cc1OC` displayed an inhibition in vivo at 12.5 mg/kg below 50%. With `CCOC(=O)c1c(Cn2cncn2)nc2cc(OC)c(OC)cc2c1-c1ccc(OC)c(OC)c1`, the inhibition in vivo at 12.5 mg/kg in assay [3] stood at 65%. Moreover, in assay [6], the Activity was 59%. The same compound came in with an ED50 in assay [4] of 2.6 mg/kg.

For the compound `CCOC(=O)c1c(CS(=O)(=O)c2nccn2C)nc2cc(OC)c(OC)cc2c1-c1ccc(OC)c(OC)c1`, the inhibition in vivo at 50 mg/kg in assay [1] was 56%. Still for that read-out and setting: under `CCOC(=O)c1c(CSc2ncc[nH]2)nc2cc(OC)c(OC)cc2c1-c1ccc(OC)c(OC)c1` stands 60%; under `CCOC(=O)c1c(CSc2nccn2C)nc2cc(OC)c(OC)cc2c1-c1ccc(C)cc1`, 67%. Compound `CCOC(=O)c1c(CCCn2cncn2)nc2cc(OC)c(OC)cc2c1-c1ccc(OC)c(OC)c1` gave an inhibition in vivo at 12.5 mg/kg in assay [3] below 50%. As to `CCOC(=O)c1c(CSc2nccn2C)nc2cc(OC)c(OC)cc2c1-c1ccccc1`, the inhibition in vivo at 50 mg/kg in assay [1] amounted to 31%.
